Reference: ChEMBL document CHEMBL1129409, “5-HT1D receptor agonist properties of novel 2-[5-[[(trifluoromethyl)sulfonyl]oxy]indolyl]ethylamines and their use as synthetic intermediates” (J Med Chem, 1996)

Key:
Cavia porcellus [1] = test: The level of 5-HIAA (hypothalamus) measured by means of HPCL with electrochemical detection methods at 6.250 (umol/kg, sc); format: functional
Outline: (§1)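 Male Dunkin-Hartley guinea pigs dosed sc in 0.25% methylcellulose (citric acid added for free bases), 5 mL/kg. Decapitated 60 min after dosing; prefrontal cortex and hypothalamus dissected on ice and stored at -80 °C. 5-HT and 5-HIAA measured by HPLC-electrochemical detection. Expressed as % of vehicle controls, mean ± SEM (n=4-5); ANOVA with Fisher's PLSD.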

Cavia porcellus [2] = test: The level of 5-HT (prefrontal cortex) measured by means of HPCL with electrochemical detection methods at 6.250 (umol/kg, sc); format: functional; outline: as §1
Cavia porcellus [3] = test: The level of 5-HIAA (prefrontal cortex) measured by means of HPCL with electrochemical detection methods at 6.250 (umol/kg, sc); format: functional; outline: as §1
Cavia porcellus [4] = test: Effect of 6.250 (umol/kg, sc) compound on guinea pig rectal temperature (Hypothermia); format: functional
Outline: (§2)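 Male guinea pigs housed individually at least 1 h before testing, groups of five. Compound given sc in 0.25% methylcellulose (equimolar citric acid for free bases), 5 mL/kg. Rectal probe inserted 3-4 cm; temperature read before dosing and at 60 min. Reported as change from the 0 min value, mean ± SEM (n=4-5).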

D(2) dopamine receptor = D(2) dopamine receptor (Rattus norvegicus, UniProt P61169); test: Binding affinity for rat dopamine D2 receptor expressed in CHO-K1 cells; format: cell-based
Outline: (§3)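 CHO cell membranes expressing cloned human 5-HT1A, 5-HT1Dα or 5-HT1Dβ receptors, or rat D2 receptors (20-60 µg protein). Radioligands: [3H]-8-OH-DPAT (5-HT1A), [3H]-5-HT (5-HT1D), [3H]U-86170 (D2). Buffers at pH 7.4: 50 mM Tris/5 mM MgCl2 (5-HT1A); the same with 0.1% ascorbic acid (5-HT1D); 20 mM HEPES/10 mM MgSO4 (D2). Nonspecific binding defined with lisuride, serotonin and haloperidol respectively. 11 concentrations in duplicate, 1 h at room temperature (5-HT1D protected from light), filtration.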

Cavia porcellus [5] = test: The level of 5-HT (prefrontal cortex) measured by means of HPCL with electrochemical detection methods at 25 (umol/kg, sc); format: functional; outline: as §1
Cavia porcellus [6] = test: The level of 5-HIAA (hypothalamus) measured by means of HPCL with electrochemical detection methods at 25 (umol/kg, sc); format: functional; outline: as §1
Cavia porcellus [7] = test: The level of 5-HT (hypothalamus) measured by means of HPCL with electrochemical detection methods at 25 (umol/kg, sc); format: functional; outline: as §1
Cavia porcellus [8] = test: The level of 5-HIAA (prefrontal cortex) measured by means of HPCL with electrochemical detection methods at 25 (umol/kg, sc); format: functional; outline: as §1
Cavia porcellus [9] = test: Effect of 25 (umol/kg, sc) compound on guinea pig rectal temperature (Hypothermia); format: functional; outline: as §2
Cavia porcellus [10] = test: The level of 5-HIAA (hypothalamus) measured by means of HPCL with electrochemical detection methods at 50(umol/kg, sc); format: functional; outline: as §1
[11] = target: T1, 5-hydroxytryptamine receptor 1B (Homo sapiens, UniProt P28222); test: Compound was tested for binding affinity against cloned human 5-hydroxytryptamine 1D receptor beta expressed in CHO-K1 cells.; format: cell-based
Cavia porcellus [12] = test: The level of 5-HT (hypothalamus) measured by means of HPCL with electrochemical detection methods at 50(umol/kg, sc); format: functional; outline: as §1
Cavia porcellus [13] = test: Effect of 50(umol/kg, sc) compound on guinea pig rectal temperature; Hypothermia 0-60 delta degree C; format: functional; outline: as §2
[14] = Distribution coefficient (LogD) of compound reported; format: physicochemical; details: octanol/water
Outline: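 log D calculated with Pallas version 1.2.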

[15] = target: T2, 5-hydroxytryptamine receptor 1A (Homo sapiens, UniProt P08908); test: Compound was tested for binding affinity against cloned human 5-hydroxytryptamine 1A receptor expressed in CHO-K1 cells.; format: cell-based
T2 sequence (P08908 whole entry): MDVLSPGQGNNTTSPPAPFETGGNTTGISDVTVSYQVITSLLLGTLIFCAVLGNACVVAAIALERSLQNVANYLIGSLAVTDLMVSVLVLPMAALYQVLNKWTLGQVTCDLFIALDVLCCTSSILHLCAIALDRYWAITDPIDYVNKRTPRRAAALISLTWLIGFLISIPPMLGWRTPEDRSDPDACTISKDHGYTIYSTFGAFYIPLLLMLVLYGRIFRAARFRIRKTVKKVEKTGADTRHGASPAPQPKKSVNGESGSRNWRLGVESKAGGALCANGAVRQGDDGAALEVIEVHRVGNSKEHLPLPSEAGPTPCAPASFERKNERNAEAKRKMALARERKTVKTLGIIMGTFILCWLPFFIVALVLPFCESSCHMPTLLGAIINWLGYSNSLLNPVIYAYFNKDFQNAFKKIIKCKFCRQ
Outline: as §3, with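 “protein).” for “protein). Radioligands: [3H]-8-OH-DPAT (5-HT1A), [3H]-5-HT (5-HT1D), [3H]U-86170 (D2).”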

Cavia porcellus [16] = test: Effect of 12.5 (umol/kg, sc) compound on guinea pig rectal temperature; Hypothermia 0-60 delta degree C; format: functional; outline: as §2
Cavia porcellus [17] = test: The level of 5-HIAA (prefrontal cortex) measured by means of HPCL with electrochemical detection methods at 50(umol/kg, sc); format: functional; outline: as §1
[18] = target: T3, 5-hydroxytryptamine receptor 1D (Homo sapiens, UniProt P28221); test: (§4) Compound was tested for binding affinity against cloned human 5-hydroxytryptamine 1D receptor alpha expressed in CHO-K1 cells.; format: cell-based
Outline: as §3, with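 “protein).” for “protein). Radioligands: [3H]-8-OH-DPAT (5-HT1A), [3H]-5-HT (5-HT1D), [3H]U-86170 (D2).”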
Target sequence in this assay (P28221 whole entry): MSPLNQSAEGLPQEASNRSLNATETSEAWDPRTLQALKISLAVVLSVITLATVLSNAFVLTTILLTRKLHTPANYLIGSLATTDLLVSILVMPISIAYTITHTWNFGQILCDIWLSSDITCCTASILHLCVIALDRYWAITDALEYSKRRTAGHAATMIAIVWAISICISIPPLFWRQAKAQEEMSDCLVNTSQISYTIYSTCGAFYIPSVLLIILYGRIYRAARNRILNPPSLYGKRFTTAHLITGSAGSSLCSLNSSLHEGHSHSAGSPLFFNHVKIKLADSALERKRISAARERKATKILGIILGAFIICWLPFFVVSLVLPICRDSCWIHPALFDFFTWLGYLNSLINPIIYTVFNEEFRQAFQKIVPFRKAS

Cavia porcellus [19] = test: The level of 5-HT (prefrontal cortex) measured by means of HPCL with electrochemical detection methods at 50(umol/kg, sc); format: functional; outline: as §1
[20] = target: T3, 5-hydroxytryptamine receptor 1D; test: Compound was tested for binding affinity against human 5-hydroxytryptamine 1D receptor alpha clones expressed in human embryonic kidney (HEK 293) cells line.; format: cell-based, HEK293
Outline: (§5)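 HEK 293 microsomal membranes expressing human 5-HT1Dα or 5-HT1Dβ, in 50 mM Tris-HCl buffer with 4 mM CaCl2, 0.1% ascorbic acid, pargyline and leupeptine. [3H]-5-HT (final 0.01-150 nM) incubated with membranes and displacer for 30 min at 25 °C. Glass-fibre filtration, then scintillation counting. Nonspecific binding taken with 10^-5 M 5-HT. Nonlinear least-squares fitting (EBDA/LIGAND); mean ± SEM, n=3.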
Target sequence in this assay (P28221 whole entry): as above

[21] = target: T1, 5-hydroxytryptamine receptor 1B; test: Compound was tested for binding affinity against cloned human 5-HT1D beta receptor expressed in CHO-K1 cells.; format: cell-based; outline: as §3
[22] = target: T3, 5-hydroxytryptamine receptor 1D; test: Ratio of receptor binding affinities of 5-hydroxytryptamine 1D receptor alpha vs 5-hydroxytryptamine 1D receptor beta
Target sequence in this assay (P28221 whole entry): as above

[23] = target: T1, 5-hydroxytryptamine receptor 1B; test: Compound was tested for binding affinity against human 5-hydroxytryptamine 1D receptor beta clones expressed in human embryonic kidney (HEK 293) cells line.; format: cell-based, HEK293; outline: as §5
[24] = target: T3, 5-hydroxytryptamine receptor 1D; test: Displacement of [3H]-5-HT from human 5-hydroxytryptamine 1D receptor alpha expressed in HEK 293 cells; format: cell-based, HEK293; outline: as §5
Target sequence in this assay (P28221 whole entry): as above

[25] = target: T3, 5-hydroxytryptamine receptor 1D; test: as §4; format: cell-based; outline: as §3; remark: listed apart in the source
Cavia porcellus [26] = test: The level of 5-HT (prefrontal cortex) measured by means of HPCL with electrochemical detection methods at 12.5 (umol/kg, sc); format: functional; outline: as §1
Cavia porcellus [27] = test: Effect of 50(umol/kg, sc) compound on guinea pig rectal temperature (Hypothermia); format: functional; outline: as §2
Rattus norvegicus [28] = test: 5-HTP accumulation in Rat brain hippocampus when Reserpine given 24 hr before decapitation & 45 & 30 min before 10 umol/kg test drug; format: functional
Outline: (§6)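 Rats reserpinized (5 mg/kg ip) 24 h before test compound (10 µmol/kg sc in saline, 1.0 mL/kg). NSD 1015 (100 mg/kg) given 15 min after test compound; decapitation 30 min later. Regions stored at -70 °C, homogenized in TCA, supernatant analysed by HPLC-electrochemical detection. Output is 5-HTP in µg/g wet tissue, mean ± SEM (striatum n=8, others n=4); one-way ANOVA with post hoc t-test.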

Rattus norvegicus [29] = test: 5-HTP accumulation in Rat brain striatum when Reserpine given 24 hr before decapitation & 45 & 30 min before 10 umol/kg test drug; format: functional; outline: as §6
Cavia porcellus [30] = test: The level of 5-HIAA (hypothalamus) measured by means of HPCL with electrochemical detection methods at 12.5 (umol/kg, sc); format: functional; outline: as §1
Cavia porcellus [31] = test: The level of 5-HIAA(prefrontal cortex) measured by means of HPCL with electrochemical detection methods at 12.5 (umol/kg, sc); format: functional; outline: as §1
Rattus norvegicus [32] = test: 5-HTP accumulation in Rat brain accumbens when Reserpine given 24 hr before decapitation & 45 & 30 min before 10 umol/kg test drug; format: functional; outline: as §6
Cavia porcellus [33] = test: Effect of 12.5 (umol/kg, sc) compound on guinea pig rectal temperature (Hypothermia); format: functional; outline: as §2
Rattus norvegicus [34] = test: 5-HTP accumulation in Rat brain frontal cortex when Reserpine given 24 hr before decapitation & 45 & 30 min before 10 umol/kg test drug; format: functional; outline: as §6
Cavia porcellus [35] = test: The level of 5-HT (hypothalamus) measured by means of HPCL with electrochemical detection methods at 12.5 (umol/kg, sc); format: functional; outline: as §1

D(2) dopamine receptor, sequence (P61169 whole entry): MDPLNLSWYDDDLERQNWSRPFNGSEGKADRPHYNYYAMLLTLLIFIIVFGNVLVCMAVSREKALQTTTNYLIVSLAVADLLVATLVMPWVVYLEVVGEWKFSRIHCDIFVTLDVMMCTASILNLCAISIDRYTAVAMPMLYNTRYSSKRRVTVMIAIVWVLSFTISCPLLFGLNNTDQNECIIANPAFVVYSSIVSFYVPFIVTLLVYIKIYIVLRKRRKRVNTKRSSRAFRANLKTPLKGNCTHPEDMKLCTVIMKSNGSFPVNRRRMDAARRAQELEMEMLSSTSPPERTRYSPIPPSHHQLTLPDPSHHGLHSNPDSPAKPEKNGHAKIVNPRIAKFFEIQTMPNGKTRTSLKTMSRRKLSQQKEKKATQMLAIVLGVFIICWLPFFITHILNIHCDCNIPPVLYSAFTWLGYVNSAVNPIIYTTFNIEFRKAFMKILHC
T1 sequence (P28222 whole entry): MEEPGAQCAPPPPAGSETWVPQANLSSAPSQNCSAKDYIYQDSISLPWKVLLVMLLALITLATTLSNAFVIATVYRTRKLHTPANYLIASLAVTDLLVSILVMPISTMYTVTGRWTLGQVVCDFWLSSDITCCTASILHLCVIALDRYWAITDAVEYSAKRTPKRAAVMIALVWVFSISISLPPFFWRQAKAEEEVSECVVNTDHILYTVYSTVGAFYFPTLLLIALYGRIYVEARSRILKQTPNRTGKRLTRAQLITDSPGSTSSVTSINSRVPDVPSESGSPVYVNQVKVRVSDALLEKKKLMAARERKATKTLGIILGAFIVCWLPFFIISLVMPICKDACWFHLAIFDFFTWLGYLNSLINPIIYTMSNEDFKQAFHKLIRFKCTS

Compound: CCCN(CCC)C1CCc2cccc(O)c2C1 (stereo not drawn) [8-OH-DPAT]
- Others (Cavia porcellus [1]): 37%
- Others (Cavia porcellus [2]): 126%
- Others (Cavia porcellus [3]): 34%
- Others (Cavia porcellus [4]): 0.22

Compound: CNS(=O)(=O)Cc1ccc2[nH]cc(CCN(C)C)c2c1
- Ki (D(2) dopamine receptor): > 218 nM
- Others (Cavia porcellus [5]): 119%
- Others (Cavia porcellus [6]): 133%
- Others (Cavia porcellus [7]): 122%
- Others (Cavia porcellus [8]): 129%
- Others (Cavia porcellus [9]): -0.14

Compound: COc1ccc(CNC(=O)/C=C/c2ccc3[nH]cc(CCN(C)C)c3c2)cc1
- Others (Cavia porcellus [10]): 49%
- Ki [11]: 0.2 nM
- Others (Cavia porcellus [12]): 121%
- Others (Cavia porcellus [13]): -2.62
- logD [14]: 1.71
- Ki [15]: 1.3 nM
- Others (Cavia porcellus [16]): -1.62
- Others (Cavia porcellus [17]): 37%
- Ki [18]: 0.3 nM
- Others (Cavia porcellus [19]): 94%

Compound: CCCN(CCC)CCc1c[nH]c2ccc(OS(=O)(=O)C(F)(F)F)cc12
- IC50 [20]: 170 nM
- Ki (D(2) dopamine receptor): 502 nM
- Ki [21]: 246 nM
- logD [14]: 2.21
- Ki [15]: 23 nM
- Ratio [22]: 1.3
- IC50 [23]: 660 nM
- Ki [18]: 190 nM

Compound: NCCc1c[nH]c2ccc(OS(=O)(=O)C(F)(F)F)cc12
- Ki [11]: 14 nM
- Ki (D(2) dopamine receptor): 658 nM
- logD [14]: -0.24
- Ki [15]: 18 nM
- Ratio [22]: 5
- Ki [18]: 2.8 nM

Compound: CN(C)CCc1c[nH]c2ccc(OCc3ccccc3)cc12
- IC50 [24]: 25 nM
- IC50 [25]: 76 nM
- logD [14]: 2.28

Compound: CCN(CC)CCc1c[nH]c2ccc(O)cc12
- IC50 [24]: 77 nM
- IC50 [25]: 77 nM
- logD [14]: 0.28

Compound: CCCN(CCC)CCc1c[nH]c2ccc(O)cc12
- IC50 [24]: 820 nM
- IC50 [25]: 820 nM
- logD [14]: 1.24

Compound: CCCN(CCC)CCc1c[nH]c2ccc(OCc3ccccc3)cc12
- IC50 [24]: 470 nM
- IC50 [25]: 470 nM
- logD [14]: 3.08

Compound: CCN(CC)CCc1c[nH]c2ccc(OS(=O)(=O)C(F)(F)F)cc12
- IC50 [20]: 21 nM
- Ki (D(2) dopamine receptor): 637 nM
- Ki [25]: 171 nM
- logD [14]: 1.31
- Ki [15]: 27 nM
- Ratio [22]: 14.3
- IC50 [23]: 530 nM
- Ki [18]: 12 nM

Compound: CN(C)CCc1c[nH]c2ccc(OS(=O)(=O)C(F)(F)F)cc12
- Others (Cavia porcellus [10]): 54%
- Ki [11]: 32 nM
- IC50 [20]: 8.4 nM
- Ki (D(2) dopamine receptor): 538 nM
- Others (Cavia porcellus [26]): 104%
- Others (Cavia porcellus [12]): 123%
- Others (Cavia porcellus [27]): -1.72
- 5-HTP accumulation (Rattus norvegicus [28]): 0.28 µg/g
- Accumulation (Rattus norvegicus [28]): 100%
- 5-HTP accumulation (Rattus norvegicus [29]): 0.28 µg/g
- Accumulation (Rattus norvegicus [29]): 75.7%
- Others (Cavia porcellus [30]): 66%
- Others (Cavia porcellus [31]): 59%
- 5-HTP accumulation (Rattus norvegicus [32]): 0.4 µg/g
- Accumulation (Rattus norvegicus [32]): 81.6%
- logD [14]: 1.41
- Ki [15]: 40 nM
- Others (Cavia porcellus [33]): -1.7
- 5-HTP accumulation (Rattus norvegicus [34]): 0.37 µg/g
- Accumulation (Rattus norvegicus [34]): 78.8%
- Others (Cavia porcellus [17]): 46%
- Ratio [22]: 10
- IC50 [23]: 98 nM
- Ki [18]: 3.2 nM
- Others (Cavia porcellus [19]): 129%
- Others (Cavia porcellus [35]): 97%

Compound: CCN(CC)CCc1c[nH]c2ccc(OCc3ccccc3)cc12
- IC50 [24]: 110 nM
- IC50 [25]: 110 nM
- logD [14]: 2.18
